Fewer inactive variants are shown than the library holds.
B1: tRNA (parent)
chain: CUCUCGGUAGCCAAGUUGGUUUAAGGCGCAAGACUUUAAUUUAUCACUACGAAAUCUUGAGAUCGGGCGUUCGACUCGCCCCCGGGAGAUUUUUUCCUCGAGCAA

Variants of: B1
Experiment: nonsense suppression (GFP-seq) (ratio to wild type); higher = more function; SUP4oc tRNA, yeast GFP reporter sort-seq
Outline: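 Raffinose/galactose medium with 80 mg/L adenine was used to grow yeast carrying genome-integrated tRNA variants (~3% random-mutation library), RFP, and a galactose-driven GFP ochre reporter. Cells went into GFP/RFP bins, which were Illumina-sequenced, and variants with ≥100 reads and ≥30 cells were scored. Nonsense suppression (GFPSEQ) is the per-bin median GFP/RFP weighted by estimated cell share and expressed relative to the unmutated parent tRNA.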
With C1A U35G the nonsense suppression was ≤ 0.026. For U2A C34A G78U G86U, the nonsense suppression was ≤ 0.026. For C3U A30G C34U, the nonsense suppression was ≤ 0.026. In the case of C1U A9G, the nonsense suppression is reported as 0.0262. With U2A G65C the nonsense suppression was ≤ 0.026. In the case of C1A C12G U58A, the nonsense suppression is reported as ≤ 0.026. With U2C G88A the nonsense suppression was ≤ 0.026. In the case of C3A G86C, the nonsense suppression is reported as ≤ 0.026. With U2C G26U U76A the nonsense suppression was ≤ 0.026. Variant U2C A13U has a nonsense suppression of 0.0357. With C1U G6A C64G the nonsense suppression was ≤ 0.026. With U2C G19C U35A the nonsense suppression was ≤ 0.026. In the case of C3A A9G C64G, the nonsense suppression is reported as ≤ 0.026. For C3A C5G U57C U70A C80A, the nonsense suppression was ≤ 0.026. U2C G78A showed a nonsense suppression of 0.0386. In the case of C3A U22C G26U C80A, the nonsense suppression is reported as ≤ 0.026. For C1A U16A G88C, the nonsense suppression was ≤ 0.026. C1G A54C showed a nonsense suppression of 0.0309. In the case of U2A A33G, the nonsense suppression is reported as ≤ 0.026. For U2G U20A U63C U76C, the nonsense suppression was ≤ 0.026. C1A G73A showed a nonsense suppression of 0.112. In the case of C1G A33G U55C U71G G78C, the nonsense suppression is reported as ≤ 0.026. With C1A A54G A62U the nonsense suppression was ≤ 0.026. For C1A U17G U20G, the nonsense suppression was ≤ 0.026. U2A U22G C29A C34A gave a nonsense suppression of 0.221. In the case of C3G U55C, the nonsense suppression is reported as 0.152. In the case of U2C A89U, the nonsense suppression is reported as ≤ 0.026. U2A U55C gave a nonsense suppression of 0.0451. In the case of C3G G84U, the nonsense suppression is reported as ≤ 0.026. With C3G U16G G66A the nonsense suppression was ≤ 0.026. In the case of C1G G25A U35C, the nonsense suppression is reported as ≤ 0.026. For U2C C12G, the nonsense suppression was ≤ 0.026. For U2C A23G, the nonsense suppression was 0.0274. With C1A G67C C72A the nonsense suppression was ≤ 0.026. With C1U C3G G86A the nonsense suppression was ≤ 0.026. With C1U U2C A54C G61U U76A the nonsense suppression was ≤ 0.026. For U2C A9C C75A, the nonsense suppression was 0.038. In the case of C3A C72A, the nonsense suppression is reported as ≤ 0.026. In the case of C3G A30G U58A, the nonsense suppression is reported as ≤ 0.026. With C3A A23C G26A U58A G78C the nonsense suppression was ≤ 0.026. In the case of U2C G32A A54G, the nonsense suppression is reported as ≤ 0.026. For U2G U58G C83G, the nonsense suppression was ≤ 0.026. In the case of C1U G66U G86A, the nonsense suppression is reported as ≤ 0.026. For C3A G28A G73A A74G, the nonsense suppression was ≤ 0.026. Variant C1U A54U G88A has a nonsense suppression of 0.209. With U2G G6C G18A G67C G86A A87G the nonsense suppression was ≤ 0.026. For U2G G6C G18A G67C G86A A87U, the nonsense suppression was ≤ 0.026. For C1U A62G C80A, the nonsense suppression was ≤ 0.026. In the case of U2C G28U, the nonsense suppression is reported as ≤ 0.026. In the case of C3G A31C C68G C77U, the nonsense suppression is reported as ≤ 0.026. With C1U U4G C5U A31G C81A the nonsense suppression was ≤ 0.026. With C1U U2G U20G C29A the nonsense suppression was ≤ 0.026. For C1G A87G, the nonsense suppression was ≤ 0.026. With C1U G26A the nonsense suppression was ≤ 0.026. With C1U G7U G15A U35A A62G the nonsense suppression was ≤ 0.026. In the case of C1A U4G C27U, the nonsense suppression is reported as ≤ 0.026. With U2A U63C G84U the nonsense suppression was ≤ 0.026. In the case of C3G A13U, the nonsense suppression is reported as 0.0541. In the case of C1G A13U G25U G59C, the nonsense suppression is reported as ≤ 0.026. With C1A G18C the nonsense suppression was ≤ 0.026. Variant U2G A13U has a nonsense suppression of 0.0638. With C1G G61A U76C the nonsense suppression was 0.0371. In the case of C1U C34U G85C, the nonsense suppression is reported as ≤ 0.026. With C1U A9U A24C A30U A33G the nonsense suppression was ≤ 0.026. In the case of C3A U20A G28A, the nonsense suppression is reported as ≤ 0.026. For C3G G61C, the nonsense suppression was 0.0292. For C1U U17C C81G, the nonsense suppression was ≤ 0.026. In the case of U2G C12A, the nonsense suppression is reported as ≤ 0.026. For C3A C12G G18U U20G G61U U70G C75G, the nonsense suppression was ≤ 0.026. For C3U A9U A30G A54U G67A, the nonsense suppression was ≤ 0.026. For C1U G69C G73C, the nonsense suppression was ≤ 0.026. With C1A A30C the nonsense suppression was ≤ 0.026. For C1U G26A G69U C79U, the nonsense suppression was ≤ 0.026. In the case of C1G U4G G78C, the nonsense suppression is reported as ≤ 0.026. Work on C1G U20C yielded a nonsense suppression of 0.0266. C3U A9G showed a nonsense suppression of 0.195. With U2C the nonsense suppression was 0.185. For C3G G78A, the nonsense suppression was ≤ 0.026. U2A A13U showed a nonsense suppression of 0.0284. With U2A A13C the nonsense suppression was ≤ 0.026. In the case of U2C A60C C75U, the nonsense suppression is reported as ≤ 0.026. In the case of C1A U8A U55C A89U, the nonsense suppression is reported as ≤ 0.026. With C1U G6C G10U U58C the nonsense suppression was ≤ 0.026. For C1U G7A, the nonsense suppression was ≤ 0.026. With C3A U57A C80U A89U the nonsense suppression was ≤ 0.026. In the case of C1G A9G C11A U21A A30C G78A, the nonsense suppression is reported as ≤ 0.026. With C1A U21C G73A the nonsense suppression was ≤ 0.026. With C1U G32U U55A A62C G67C the nonsense suppression was ≤ 0.026. With C1G A9C G18U U71G the nonsense suppression was ≤ 0.026. For U2G G19U A31U C83A G84A, the nonsense suppression was ≤ 0.026. For C1A C81G, the nonsense suppression was ≤ 0.026. With C1A C81U the nonsense suppression was 0.045. In the case of C1G U20G A23U C27A U76A G88U, the nonsense suppression is reported as ≤ 0.026. For C1G U8G U63C G73U, the nonsense suppression was ≤ 0.026. For U2A G19C, the nonsense suppression was ≤ 0.026. With C1G G61A G78U A87C the nonsense suppression was ≤ 0.026. With C1A A24C A60C U63G C72G C77G the nonsense suppression was ≤ 0.026. Variant U2A A60G has a nonsense suppression of 0.0755. Variant U2A C81U has a nonsense suppression of 0.0376. In the case of U2C U20C, the nonsense suppression is reported as 0.0975. In the case of C1A A9U C68G U76A C81A, the nonsense suppression is reported as ≤ 0.026. For U2A G32U C34U, the nonsense suppression was ≤ 0.026. With C1A A62G A74C G84A the nonsense suppression was ≤ 0.026. For C3G C77A C83A, the nonsense suppression was ≤ 0.026. With C3A U70G the nonsense suppression was ≤ 0.026. With C1A A31U G84A G88A the nonsense suppression was ≤ 0.026. In the case of C1U U35A C77A G84U, the nonsense suppression is reported as ≤ 0.026. In the case of C3A G25C U63A, the nonsense suppression is reported as ≤ 0.026. With C3A C29G A60C C81G the nonsense suppression was ≤ 0.026. With U2A C68U the nonsense suppression was 0.18. For C3A U20G G28U U57C G61C A74U G78C C79A, the nonsense suppression was ≤ 0.026. In the case of U2A C29A C56A A60U, the nonsense suppression is reported as ≤ 0.026. Work on C3A A13C yielded a nonsense suppression of 0.0261. For C3A A13U, the nonsense suppression was 0.0379. For U2C U57A, the nonsense suppression was 0.0292. In the case of C1U G15C G26C, the nonsense suppression is reported as ≤ 0.026. With C1U A13C A30C C77U A89C the nonsense suppression was ≤ 0.026. For C3A C29A A54U, the nonsense suppression was ≤ 0.026. For C3A A23G G25U C72A, the nonsense suppression was ≤ 0.026. For C1G U58C A62U G78U, the nonsense suppression was ≤ 0.026. For U2G U16G U22G A23U, the nonsense suppression was ≤ 0.026. For C1G A31U G88A, the nonsense suppression was ≤ 0.026. With C1A U8G C12U A14C G85U the nonsense suppression was ≤ 0.026. In the case of U2C C80A, the nonsense suppression is reported as ≤ 0.026. Variant C3U A13G C34G has a nonsense suppression of 0.439. In the case of C1U U4A, the nonsense suppression is reported as 0.0473. For C3A C34A U58A, the nonsense suppression was ≤ 0.026. With U2C A24C the nonsense suppression was 0.0326. In the case of C3G A33U C34U A62G G67C, the nonsense suppression is reported as ≤ 0.026. For U2A G84A A89G, the nonsense suppression was ≤ 0.026. Work on C1A A30G G85A yielded a nonsense suppression of 0.0742. With C1G C64A the nonsense suppression was ≤ 0.026. With U2G C11A A74C G84C the nonsense suppression was ≤ 0.026. In the case of U2G C11U U55G A60U C82G G86C G88U, the nonsense suppression is reported as ≤ 0.026. With U2A G15A G66C G85U the nonsense suppression was ≤ 0.026. U2A G61A showed a nonsense suppression of 0.0448. With U2G A87U the nonsense suppression was 0.655. In the case of U2C U55A, the nonsense suppression is reported as ≤ 0.026. For C1U C3A C29A, the nonsense suppression was ≤ 0.026. In the case of C1A A23C C77A, the nonsense suppression is reported as ≤ 0.026. For C3G C77A, the nonsense suppression was ≤ 0.026. For C1U U2G G18U, the nonsense suppression was ≤ 0.026. C1U G66A gave a nonsense suppression of 0.254. With C3U A13U C34G the nonsense suppression was ≤ 0.026. In the case of C3A A33U, the nonsense suppression is reported as ≤ 0.026. In the case of U2A A23C, the nonsense suppression is reported as ≤ 0.026. In the case of U2C C5A C75U C83A, the nonsense suppression is reported as ≤ 0.026. In the case of C1U C3U C64G G69U, the nonsense suppression is reported as ≤ 0.026. With C3A G15U G25A the nonsense suppression was ≤ 0.026. Variant U2C A31G has a nonsense suppression of 0.0356. With U2C A13U C72A the nonsense suppression was ≤ 0.026. In the case of C1G A24U G28A A74C C81A A89G, the nonsense suppression is reported as ≤ 0.026. In the case of U2G C27U A30G C79U C83A, the nonsense suppression is reported as ≤ 0.026. With C3G C56G the nonsense suppression was ≤ 0.026. In the case of C3A G18C G86A, the nonsense suppression is reported as ≤ 0.026. With C3A G65A C68U G86U the nonsense suppression was ≤ 0.026. In the case of C3U A14G C80G, the nonsense suppression is reported as ≤ 0.026. In the case of C1U A14U, the nonsense suppression is reported as ≤ 0.026. With C3G U8G the nonsense suppression was ≤ 0.026. Variant C1G U16A has a nonsense suppression of 0.777. In the case of C1U U63C, the nonsense suppression is reported as ≤ 0.026. With U2C U4G the nonsense suppression was 0.0326. U2C U4C gave a nonsense suppression of 1.01. With C3A C29U A87G the nonsense suppression was ≤ 0.026. For U2C C12G A24C A62U C79A, the nonsense suppression was ≤ 0.026. For C1U G26U C34G, the nonsense suppression was ≤ 0.026. For C1G G25A G65A C83G, the nonsense suppression was ≤ 0.026.

Reference: the RNAGym collection of RNA variant scans (doi:10.1101/gad.245936.114)
